Data reported in ChEMBL document CHEMBL4513216, “Probing the Open Global Health Chemical Diversity Library for Multistage-Active Starting Points for Next-Generation Antimalarials” (ACS Infect Dis, 2020).

Experiment: Toxicity liver stage against HepG2, at 10uM
Type: cell-based
Set-up: test concentration 10 uM, cell line HepG2-A16-CD81EGFP
Conditions: human, HepG2-A16-CD81EGFP cells; read-out: INHIBITION
Method in brief: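 Uninfected HepG2-A16-CD81EGFP cells, 3 × 10^3 per well, 1536-well, plated on prespotted compound at 10 μM final, parasite-free screening media added to match infected plates; puromycin 10 μM positive, DMSO 0.5% negative; run in parallel with 48 h PbLuc assay at 37 °C, 5% CO2; viability by CellTiter-Glo luminescence, normalized to controls.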

Structure (SMILES) | cytotoxicity at 10 µM [%]
CCN1CCN(C(C)CNC(=O)Nc2nnc(C)s2)CC1 (centres undefined) | -12.2
CC(C)(C)c1coc([C@@H]2COCCN2Cc2cnc3ccccc3c2)n1 | 10.9
O=C1CN(C(=O)OCc2ccccc2)CC(O)CN1Cc1ccco1 (centres undefined) | -9.92
Cc1cc(C)n2c(CCCNS(=O)(=O)c3ccccc3)nnc2n1 | 1.18
COc1ccc2cnn(CC(=O)NCC3CCCO3)c(=O)c2c1OC (centres undefined) | 4.81
N#Cc1cccnc1OC1CCN(C(=O)c2cc(C3CC3)on2)CC1 | 0.253
COc1ccc(CC(=O)Nc2c(C)nc(N3CCOCC3)nc2C)cc1 | 5.39
CCSc1ccccc1C(=O)N1CCC(S(=O)(=O)c2nncn2C)CC1 | 0.595
COCCN1C[C@H]2CCN(C(=O)Nc3ccccc3C)CC[C@H]2S1(=O)=O | 0.64
COc1cccc(N2CC3(CCN(c4cc(OC)ncn4)C3)CC2=O)c1 (centres undefined) | 21.7
CC(C)Nc1nc2c(c(NC3CC3)n1)CCN(C(=O)C1CCOC1)CC2 (centres undefined) | -145
CN(C)C(=O)CNC(=O)c1nc2c(s1)CCCN2Cc1ccccc1 | 8.13
CC(=O)N1CCCc2sc(C(=O)Nc3ccc(C)nc3)nc21 | 7.46
O=C(NC1CCCC1)c1nc2c(o1)CN(C(=O)CO)C2 | 10
CS(=O)(=O)N1CCC2(CC1)CC(OCC1CCOCC1)CO2 (centres undefined) | 8.16
CCS(=O)(=O)N1CC[C@H]2OCC[C@@]2(c2nnc(C)o2)C1 | 7.95
Cc1noc(C2CN(S(=O)(=O)C3CC3)Cc3ccnn3C2)n1 (centres undefined) | 7.19
Cc1occc1C(=O)N1CCCn2cnc(CN3CCCC3=O)c2C1 | 4.24
CC1=N[C@@]2(CC[C@@H]3CN(C(=O)NC(C)C)C[C@@H]32)C(=O)N1CC(C)C | 7.74
O=C1CCCN1CC1CN(C(=O)N2CCOCC2)Cc2nccn2C1 (centres undefined) | -1.05
CCc1nc(C#N)c(N2CCC(c3nc(-c4ccccc4)no3)CC2)o1 | 0.689
CCN(c1ccc(C(=O)NCCN2CCOCC2)cc1)S(=O)(=O)CC | 6.89

Structure (SMILES) | cytotoxicity at 10 µM [%]
Cc1oc(-c2nc(C#N)c(NC(C)C)o2)cc1S(=O)(=O)N1CCCC1 | 5.61
CC(C)n1cc(N2CC(C(=O)N3CCN(C)CC3)CC2=O)cn1 (centres undefined) | 1.44
CCC(=O)N1CCCCC1c1nc(O)c2c(n1)CN(C(=O)C1CC1)CC2 (centres undefined) | 1.23
NC(=O)Nc1cccc(F)c1C(=O)NC1CCCC1 | -8.64
Cc1nnc(CN(C)CCc2nc(-c3cccc(Cl)c3)no2)n1C | 2.53
Cc1cc(NC(=O)NC(C)CN2CCN(c3ccccc3)CC2)on1 (centres undefined) | 11.5
FCCOc1cccc(NCc2c[nH]nc2-c2cccnc2)c1 | 1.14
COC(=O)c1sc2cccc(F)c2c1CNC(=O)C1CC1 | -11.4
CCc1nc2n(n1)CCCC2Nc1nc(C(C)C)ns1 (centres undefined) | 3.88
OCC1CCN(Cc2cc3c(cc2Br)OCCO3)CC1 | 6.84
Cc1cccc(C)c1NC(=O)CN(C)C(C)c1nc(C(C)(C)C)no1 (centres undefined) | -6.85
CCCn1nc2c(cc1=O)CN(Cc1nc(C)c3ccccc3n1)CC2 | -2.45
CNC(=O)c1ccc(CNCc2ccc(SC)c(OC)c2)cc1 | 0.838
CCN(CC(=O)N(C)C)C(=O)c1cc(-c2cccc(Cl)c2)no1 | 6.17
Cn1nc2c(cc1=O)CN(c1ncnc3ccsc13)CC2 | 9.3
CCc1cnc(N2CCN(Cc3ccncc3)CC2)s1 | 40.8
CC(C)c1nn(C)c(N(C)C)c1CNC1CCN(CC2CC2)CC1 | 8.96
CSCC(C)CNC(=O)N1CCSC(C)(C)C1 (centres undefined) | 0.873
Cc1ccc2c(c1)OCCCC2NC1CCN(C)CC1 (centres undefined) | 10.4
NC(=O)C(NC(=O)c1cc(Br)c[nH]1)c1ccccc1 (centres undefined) | 0.172
CC(C)(C)C(C#N)NC(=O)c1ccc(Oc2cccnc2)cc1 (centres undefined) | 5.21
CN1Cc2ccccc2CC2(CCN(Cc3nccn3C)CC2)C1=O | 7.81

Structure (SMILES) | cytotoxicity at 10 µM [%]
CCN(C(=O)c1nc2c(s1)CCCN2c1ccc(C)nn1)C(C)C | 3.86
Cn1cc(CN2Cc3cn(C)nc3C(COCC3CC3)C2)cn1 (centres undefined) | -69.8
Cc1nc(CN2C(=O)CC[C@@H]3[C@H]2CCN3C(=O)c2ccno2)cs1 | -82.7
Cn1cccc1C(=O)N1CCc2ncnc(N3CCOCC3)c2CC1 | -74.3
O=C(c1cccs1)N1CC[C@H]2[C@@H]1CCC(=O)N2c1cccnc1 | -74.3
O=C(c1cscn1)N1CCC2(CC1)CN(c1ccccn1)CCO2 | -71
O=C(Cc1ccsc1)N1CCCC(CNS(=O)(=O)Cc2ccccc2)C1 (centres undefined) | 4.24
CSCCCN1C(=O)CC[C@H]2CN(Cc3ncc[nH]3)CC[C@H]21 | 7.4
CN(Cc1ccc(CCC(C)(C)O)cc1)CC1(CO)CC1 | -4.32
O=C(CC1C=CCC1)N1CCc2ncnc(NCc3ccon3)c2CC1 (centres undefined) | 22.8
Cc1cc(C)c(C(=O)N2CCCC(C(=O)CCc3ccccc3)C2)cn1 (centres undefined) | -7.12
Cc1ccsc1CN(CCCC(F)(F)F)Cc1ccccn1 | 0.107
COc1ccc(Cn2cc(C(=O)N(C)Cc3ccn[nH]3)nn2)cc1 | 8.95
Fc1ccccc1-c1noc2c1CN(CCN1CCOCC1)CC2 | 0.0119
O=C(NCCn1cccc1)C1CCCN(C2CCCC2)C1 (centres undefined) | 0.301
O=C1CCC2(CCCN(Cc3nnc(C4CC4)o3)C2)CN1CCO (centres undefined) | 5.14
CCn1c(CN(C)C)nnc1C1CCN(c2nccc(NC)n2)CC1 | 7.36
O=C(NCc1csc(Cc2ccccc2)n1)C1NCCc2[nH]cnc21 (centres undefined) | -4.32
CCCN1CCC(Cc2noc(-c3cccnc3OC)n2)CC1 | -11.1
Cc1ccc(OC2(C(=O)O)CCN(C(=O)CCc3ccco3)CC2)cn1 | 1.33
CC(C)(C)c1ccn(C2(C(=O)O)CCN(c3ccnc(N)n3)CC2)n1 | 3.63
COc1ccc(N2CCN(C(=O)CCn3nccc3C)C(C)C2)cc1 (centres undefined) | 14.3

Structure (SMILES) | cytotoxicity at 10 µM [%]
CC(C)CN1CCN(C)C(CCO)C1 (centres undefined) | 1.84
CC(C)CC(=O)N1CCCCC(NC(=O)CCc2cccnc2)C1 (centres undefined) | -1.62
CSc1ncc(CN2CC(Oc3c(C)cccc3C)C2)cn1 | 10.3
COCCN(CC(N)=O)CC1CCCN(C2Cc3ccccc3C2)C1 (centres undefined) | -3.01
CN1CCC(Cc2noc(-c3cccc4c3OCC4)n2)CC1 | -4.71
O=C1N(Cc2ccc(F)c(F)c2)CCCC1(O)CNCc1ncc[nH]1 (centres undefined) | -4.27
Cc1noc(C(C)C)c1C(=O)NCc1cccnc1 | 3.93
Cc1oc(C(=O)O)cc1S(=O)(=O)Nc1ccccc1F | -2.8
CC(C(=O)NCCN1CCN(C)CC1)n1cncn1 (centres undefined) | 0.449
CC(NC(=O)CSCC#N)c1ccc(Cl)cc1 (centres undefined) | -2.13
Cc1cc(C)n(C2CCCN(C(=O)c3csc(C4CC4)n3)C2)n1 (centres undefined) | -2.51
Cc1ncc2c(n1)CN(CC(=O)Nc1nnc(C)s1)CC2 | 0.153
O=C(CCS(=O)(=O)c1ccccc1)N1CCCC(n2cccn2)C1 (centres undefined) | -14.7
COc1cc(C(=O)NCc2ccc3c(c2)CCCN3C)cc(OC)c1Br | -6.69
Cc1sc(-c2ccco2)nc1C(=O)N1CCCC1Cn1cccn1 (centres undefined) | -11.2
CC(C)(C)c1nc(CN(Cc2cccs2)C2CCS(=O)(=O)C2)no1 (centres undefined) | -3.63
COc1ccc(C2=CCN(C(=O)C3CCN(C)C(=O)C3)CC2)cc1 (centres undefined) | -9.09
Cc1nc(CN(Cc2ccccc2)C2CCS(=O)(=O)C2)oc1C (centres undefined) | -8.13
N#Cc1ccc(F)c(CN2CCCC2Cn2cnc3ccccc32)c1 (centres undefined) | 0.224
Cc1noc(CN(Cc2ccc3c(c2)OCO3)Cc2ccc(C)o2)n1 | -0.194
Cc1nnc(C(C)N2CCN(Cc3ccc4c(c3)OCO4)CC2)o1 (centres undefined) | -11.6
Cc1nc(N2CCN(C(=O)c3ccsc3)CC2)c2cnn(C)c2n1 | -10.6

Structure (SMILES) | cytotoxicity at 10 µM [%]
Cc1cc(C)cc(N(C)S(=O)(=O)c2cc(C(=O)O)cs2)c1 | -10.4
Cc1nccn1C1CCCN(C(=O)c2ccc3c(c2)NC(=O)CO3)C1 (centres undefined) | -11.5
CC(=O)N(Cc1noc(C)n1)C1CCN(Cc2ccncc2Cl)C1 (centres undefined) | 5.87
Cc1cc(S(=O)(=O)NCc2cccc(C(=O)N3CCCC3)c2)c(C)s1 | 3.13
Cc1nc(CN2CCN(C(=O)c3sccc3C3CC3)CC2)cs1 | 3.61
CN(C)CCN1C(=O)CCCC12CCCN(C(=O)c1cc[nH]n1)C2 (centres undefined) | -0.225
CN1CCOCC2(CCCN(C(=O)c3ccccc3F)C2)C1 (centres undefined) | -91.4
O=C(N1CCOCC1)N1C[C@H]2CN(Cc3nccs3)C[C@H]2C1 | -80.8
CCO[C@H]1CO[C@@]2(CCCN(S(=O)(=O)c3cccnc3)C2)C1 | -86.2
CN(C)Cc1n[nH]c2c1CCN(Cc1cccs1)C2 | 1.63
CC(C)N1C[C@@H]2CN(C(=O)NCc3ccccc3)CCC[C@]2(C(=O)O)C1 | 9.37
Cc1nc(CN2CCCC3(CCN(c4cccnc4)C3=O)C2)cs1 (centres undefined) | 0.574
Cc1cnc(N2CCOCC3(CCN(c4ccccn4)C3)C2)nc1 (centres undefined) | 6.85
CCN(C)c1ncnc2c1CCN(C(=O)Cc1ccccn1)CC2 | -3.26
c1cnc(N2CCN3C[C@H](Oc4cncnc4)C[C@H]3C2)nc1 | 7.97
CN1CCN(C(=O)[C@@H]2CC[C@@H]3[C@@H](CCN3c3ncccn3)O2)CC1 | 7.13
Cc1ccc(CN2CC[C@@H]3OCCN(S(C)(=O)=O)[C@H]3CC2)s1 | 3.91
O=C(CC1CC2(CCN(CC3CC3)CC2)c2ccccc21)NC1CCC1 (centres undefined) | -4.63
COCCN1CCC2(CCN(c3ncccn3)CC2)C1=O | 3.47
CCn1cc2[nH]c(OC)c(CNC(=O)CCC3CCCC3)cc-2c1=O | -3.28
COc1ccccc1-c1nnc2n1N=C(N)C(C#N)S2 (centres undefined) | 1.5
